Test results published in ChEMBL document CHEMBL1152365, “First experimental identification of Ras-inhibitor binding interface using a water-soluble Ras ligand” (Bioorg Med Chem Lett, 2009).
The source made the active and inactive calls. The calls are words filed in the database; no cut-off is given here.

Legend:
[1] = target: GTPase HRas (Homo sapiens) (UniProt P01112); assay: Binding affinity to H-Ras expressed in BL21 De3 Escherichia coli assessed as induction of protein denaturation by circular dichroism
NIH3T3 [2] = assay: Antiproliferative activity against mouse NIH/3T3 cells at 450 uM after 24 hrs by coulter counter; format: functional, cell-based
[3] = Solubility in water; format: physicochemical; settings: buffer
NIH3T3 [4] = assay: Antiproliferative activity against mouse NIH/3T3 cells assessed as morphological changes at 150 uM after 48 hrs; format: functional, cell-based
[5] = Solubility in TRIS buffer; format: physicochemical
NIH3T3 [6] = assay: Antiproliferative activity against mouse NIH/3T3 cells at 150 uM after 24 hrs by coulter counter; format: functional, cell-based
[7] = Chemical stability at neutral pH by HPLC analysis; format: physicochemical
Summary of the method: (§1)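 Stability assessed by TLC and HPLC after storage at neutral pH for months.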

[8] = Chemical stability at neutral pH by TLC analysis; format: physicochemical; summary of the method: as §1
[9] = target: GTPase HRas (Homo sapiens) (UniProt P01112); assay: Binding affinity to hexa-histidine tagged H-Ras.GDP(1-166) expressed in BL21 De3 Escherichia coli by NMR binding experiment
[10] = target: T1, Ras-specific guanine nucleotide-releasing factor 1 (Homo sapiens) (UniProt Q13972); assay: Inhibition of GST-tagged Ras-GRF1-catalyzed exchange of bound GDP on histidine-tagged recombinant H-Ras expressed in Escherichia coli M15 at 100 uM by luminescence spectrometry
T1 sequence (whole entry): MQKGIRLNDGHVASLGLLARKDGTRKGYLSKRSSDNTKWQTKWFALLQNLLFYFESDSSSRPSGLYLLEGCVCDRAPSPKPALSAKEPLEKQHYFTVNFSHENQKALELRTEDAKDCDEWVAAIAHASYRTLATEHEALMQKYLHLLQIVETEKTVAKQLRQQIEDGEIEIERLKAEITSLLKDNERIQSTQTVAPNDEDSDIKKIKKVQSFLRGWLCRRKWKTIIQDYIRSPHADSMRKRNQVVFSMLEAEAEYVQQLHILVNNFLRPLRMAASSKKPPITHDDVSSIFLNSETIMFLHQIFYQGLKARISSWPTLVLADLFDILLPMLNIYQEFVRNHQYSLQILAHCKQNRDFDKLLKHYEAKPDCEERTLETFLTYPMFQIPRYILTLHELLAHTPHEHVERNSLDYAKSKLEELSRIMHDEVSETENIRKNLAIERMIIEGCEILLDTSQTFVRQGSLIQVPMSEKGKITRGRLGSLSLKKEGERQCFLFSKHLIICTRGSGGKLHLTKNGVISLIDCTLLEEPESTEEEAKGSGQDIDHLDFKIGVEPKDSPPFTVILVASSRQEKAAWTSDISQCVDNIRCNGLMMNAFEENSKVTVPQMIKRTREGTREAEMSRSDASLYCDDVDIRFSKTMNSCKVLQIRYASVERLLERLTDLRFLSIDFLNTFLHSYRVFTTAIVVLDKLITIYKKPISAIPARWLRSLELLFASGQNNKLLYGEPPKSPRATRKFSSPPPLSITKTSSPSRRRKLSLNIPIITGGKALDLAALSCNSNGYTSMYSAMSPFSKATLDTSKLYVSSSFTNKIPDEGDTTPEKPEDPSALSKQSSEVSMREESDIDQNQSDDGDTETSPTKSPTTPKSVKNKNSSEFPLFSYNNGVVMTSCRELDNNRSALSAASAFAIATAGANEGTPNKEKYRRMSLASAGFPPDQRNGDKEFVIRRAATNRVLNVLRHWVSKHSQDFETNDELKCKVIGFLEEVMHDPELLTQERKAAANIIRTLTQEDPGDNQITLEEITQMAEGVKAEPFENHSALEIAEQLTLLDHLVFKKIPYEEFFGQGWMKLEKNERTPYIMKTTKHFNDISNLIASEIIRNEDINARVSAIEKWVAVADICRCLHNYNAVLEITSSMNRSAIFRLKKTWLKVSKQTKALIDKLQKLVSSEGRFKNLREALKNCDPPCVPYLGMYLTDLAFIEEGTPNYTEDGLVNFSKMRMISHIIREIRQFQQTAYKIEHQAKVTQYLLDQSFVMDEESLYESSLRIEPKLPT
Summary of the method: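 GDP-to-mantGDP exchange measured on 0.25 µM H-Ras·GDP with […] mantGDP and 0.0625 µM RasGRF1, with compound at 0, 50, 100, 250 or 500 µM. Fluorescence read every second for at least 1500 s. Initial rate taken as first derivative at time 0 and normalized to the no-compound control set at 100. Mean of at least three independent experiments.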

[11] = target: GTPase HRas (Homo sapiens) (UniProt P01112); assay: Binding affinity to H-Ras expressed in BL21 De3 Escherichia coli assessed as damage to protein structure by circular dichroism
[12] = target: GTPase HRas (Homo sapiens) (UniProt P01112); assay: Binding affinity to H-Ras(1-166) expressed in BL21 De3 Escherichia coli by isothermal titration calorimetric study

Sequence of GTPase HRas (Homo sapiens) (P01112 whole entry, looked up): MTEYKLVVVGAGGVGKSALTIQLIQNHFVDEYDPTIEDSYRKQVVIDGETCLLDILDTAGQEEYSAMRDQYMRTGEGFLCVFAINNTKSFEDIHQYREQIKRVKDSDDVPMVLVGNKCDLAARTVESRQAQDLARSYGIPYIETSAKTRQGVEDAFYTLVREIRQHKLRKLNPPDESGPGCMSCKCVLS

Activity [1]: inactive
solubility [3]: Soluble
solubility [5]: Soluble
Stability [7]: Stable
Stability [8]: Stable
Activity [9]: Active
inhibition [10]: 50%
Activity [12]: 37 µM
SMILES: OC[C@H]1O[C@@H](N(Cc2ccc(O)c(O)c2)OCc2ccccc2)[C@H](O)[C@@H](O)[C@@H]1O
Activity (NIH3T3 [2]): Active
Activity (NIH3T3 [4]): Active
Activity (NIH3T3 [6]): Active
Activity [11]: inactive
